# Results reported in ChEMBL document CHEMBL1629527, “In vitro antifungal activities of bis(alkylpyridinium)alkane compounds against pathogenic yeasts and molds” (Antimicrob Agents Chemother, 2010).
# Legend:
# [1] = system: Candida tropicalis; assay: Antifungal activity against Candida tropicalis after 24 to 72 hrs by broth microdilution method; type: functional
# Summary of the method: (§1)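 Broth microdilution MIC per CLSI M27-A3 (yeasts) or M38-A2 (molds). RPMI 1640 with L-glutamine, without bicarbonate, buffered to pH 7.0 with 0.165 M MOPS. Final test range for the compounds was 0.175–87.5 μM. Incubation at 35°C with visual reading at 24–72 h. MIC was the lowest concentration giving 100% inhibition versus the growth control (azoles 50% or 100%, by organism). Each isolate was run in duplicate in two independent experiments.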
# [2] = system: Lichtheimia corymbifera; assay: Antifungal activity against Absidia corymbifera 04-200170 after 24 to 72 hrs by broth microdilution method; type: functional; summary of the method: as §1
# [3] = system: Candida dubliniensis; assay: Antifungal activity against Candida dubliniensis after 24 to 72 hrs by broth microdilution method; type: functional; summary of the method: as §1
# [4] = system: Candida parapsilosis; assay: Antifungal activity against Candida parapsilosis 04-202398 after 24 to 72 hrs by broth microdilution method; type: functional; conditions: Lodderomyces parapsilosis; summary of the method: as §1
# [5] = system: Aspergillus terreus; assay: Antifungal activity against Aspergillus terreus 05-202844 after 24 to 72 hrs by broth microdilution method; type: functional; summary of the method: as §1
# [6] = system: Candida parapsilosis; assay: Antifungal activity against Candida parapsilosis after 24 to 72 hrs by broth microdilution method; type: functional; conditions: Lodderomyces parapsilosis; summary of the method: as §1
# [7] = system: Pichia kudriavzevii; assay: Antifungal activity against Candida krusei after 48 to 72 hrs; type: functional
# Summary of the method: (§2)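 MFC: after the MIC read, 30-μl aliquots from each well without visible growth were plated onto Sabouraud dextrose agar and incubated at 35°C. Reading was at 48–72 h for yeasts and up to 7 days for molds. MFC was the lowest concentration with no colonies.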
# [8] = system: Fusarium solani; assay: Antifungal activity against Fusarium solani 04-203102 after 24 to 72 hrs by broth microdilution method; type: functional
# Summary of the method: (§3)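 Mold isolates subcultured on potato dextrose agar, then tested by CLSI M38-A2 broth microdilution in RPMI 1640 (L-glutamine, no bicarbonate) buffered to pH 7.0 with 0.165 M MOPS. Compounds were dissolved in water and tested at a final 0.175–87.5 μM. Plates were incubated at 35°C. MIC was read visually as the lowest concentration giving 100% inhibition versus the growth control. Each isolate was run in duplicate in two independent experiments.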
# [9] = system: Pichia kudriavzevii; assay: Antifungal activity against Candida krusei 04-202328 after 24 to 72 hrs by broth microdilution method; type: functional; summary of the method: as §1
# [10] = Antifungal activity against Paecilomyces lilacinus 05-200601 after 24 to 72 hrs by broth microdilution method; type: functional; conditions: Purpureocillium lilacinum; summary of the method: as §3
# [11] = system: Cryptococcus neoformans; assay: Antifungal activity against Cryptococcus neoformans 05-202523 after 48 to 72 hrs; type: functional; summary of the method: as §2
# [12] = system: Nakaseomyces glabratus; assay: Antifungal activity against Candida glabrata 04-202345 after 24 to 72 hrs by broth microdilution method; type: functional; summary of the method: as §1
# [13] = system: Cryptococcus neoformans; assay: Antifungal activity against Cryptococcus neoformans 05-202523 after 24 to 72 hrs by broth microdilution method; type: functional; summary of the method: as §1
# [14] = system: Cryptococcus gattii species complex; assay: Antifungal activity against Cryptococcus gattii 05-200122 after 24 to 72 hrs by broth microdilution method; type: functional, Cryptococcus bacillisporus; summary of the method: as §1
# [15] = system: Candida parapsilosis; assay: Antifungal activity against Candida parapsilosis after 48 to 72 hrs; type: functional; summary of the method: as §2
# [16] = system: Cryptococcus neoformans; assay: Antifungal activity against Cryptococcus neoformans after 24 to 72 hrs by broth microdilution method; type: functional; summary of the method: as §1
# [17] = system: Candida albicans; assay: Antifungal activity against Candida albicans ATCC 10231 after 24 to 72 hrs by broth microdilution method; type: functional; summary of the method: as §1
# [18] = system: Cryptococcus gattii species complex; assay: Antifungal activity against Cryptococcus gattii after 24 to 72 hrs by broth microdilution method; type: functional, Cryptococcus bacillisporus; summary of the method: as §1
# [19] = system: Nakaseomyces glabratus; assay: Antifungal activity against Candida glabrata after 48 to 72 hrs; type: functional; summary of the method: as §2
# [20] = system: Candida tropicalis; assay: Antifungal activity against Candida tropicalis 04-202361 after 24 to 72 hrs by broth microdilution method; type: functional; summary of the method: as §1
# [21] = system: Aspergillus flavus; assay: Antifungal activity against Aspergillus flavus ATCC 204304 after 48 to 72 hrs; type: functional; summary of the method: as §2
# [22] = system: Cryptococcus neoformans; assay: Antifungal activity against Cryptococcus neoformans ATCC 90112 after 24 to 72 hrs by broth microdilution method; type: functional; summary of the method: as §1
# [23] = system: Aspergillus flavus; assay: Antifungal activity against Aspergillus flavus ATCC 204304 after 24 to 72 hrs by broth microdilution method; type: functional; summary of the method: as §1
# [24] = system: Rhizopus arrhizus; assay: Antifungal activity against Rhizopus oryzae 05-203111 after 24 to 72 hrs by broth microdilution method; type: functional; summary of the method: as §3
# [25] = system: Exophiala spinifera; assay: Antifungal activity against Exophiala spinifera 03-200803 after 24 to 72 hrs by broth microdilution method; type: functional; summary of the method: as §3
# [26] = system: Aspergillus fumigatus; assay: Antifungal activity against Aspergillus fumigatus 05-203114 after 24 to 72 hrs by broth microdilution method; type: functional; summary of the method: as §1
# [27] = system: Candida parapsilosis; assay: Antifungal activity against Candida parapsilosis ATCC 22019 after 24 to 72 hrs by broth microdilution method; type: functional; conditions: Lodderomyces parapsilosis; summary of the method: as §1
# [28] = system: Pichia kudriavzevii; assay: Antifungal activity against Candida krusei after 24 to 72 hrs by broth microdilution method; type: functional; summary of the method: as §1
# [29] = system: Candida tropicalis; assay: Antifungal activity against Candida tropicalis after 48 to 72 hrs; type: functional; summary of the method: as §2
# [30] = system: Nakaseomyces glabratus; assay: Antifungal activity against Candida glabrata after 24 to 72 hrs by broth microdilution method; type: functional; summary of the method: as §1
# [31] = system: Scedosporium apiospermum; assay: Antifungal activity against Scedosporium apiospermum 05-203100 after 24 to 72 hrs by broth microdilution method; type: functional; summary of the method: as §3
# [32] = system: Cryptococcus gattii species complex; assay: Antifungal activity against Cryptococcus gattii after 48 to 72 hrs; type: functional, Cryptococcus bacillisporus; summary of the method: as §2
# [33] = system: Meyerozyma guilliermondii; assay: Antifungal activity against Candida guilliermondii after 24 to 72 hrs by broth microdilution method; type: functional; summary of the method: as §1
# [34] = system: Cunninghamella bertholletiae; assay: Antifungal activity against Cunninghamella bertholletiae 99-12187 after 24 to 72 hrs by broth microdilution method; type: functional; summary of the method: as §1
# [35] = system: Candida albicans; assay: Antifungal activity against Candida albicans after 24 to 72 hrs by broth microdilution method; type: functional
# Summary of the method: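 CLSI M27-A3 broth microdilution for yeasts in RPMI 1640 with L-glutamine and no bicarbonate, buffered with 0.165 M MOPS to pH 7.0. Compounds were dissolved in water and tested at 0.175–87.5 μM final, 35°C. MIC was read visually at 24–72 h as 100% inhibition versus growth control. For MFC, 30 μl from clear wells went onto SDA at 35°C for 48–72 h, reading the lowest concentration without colonies. Duplicates, two independent runs.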
# [36] = system: Aspergillus flavus; assay: Antifungal activity against Aspergillus flavus 05-203758 after 24 to 72 hrs by broth microdilution method; type: functional; summary of the method: as §1
smiles,measurement,setting,value
CCCCCCc1cc[n+](CCCCCCCCCCCC[n+]2ccc(CCCCCC)cc2)cc1.[Cl-].[Cl-],MIC,[1],1.18 µg/mL
same,MIC50,[1],1.56 µg/mL
same,MIC90,[1],1.56 µg/mL
same,MIC,[2],50.7 µg/mL
same,MIC,[3],0.739 µg/mL
same,MIC50,[3],0.79 µg/mL
same,MIC90,[3],0.79 µg/mL
same,MIC,[4],25.3 µg/mL
same,MIC,[5],0.79 µg/mL
same,MIC,[6],28.6 µg/mL
same,MIC50,[6],24.9 µg/mL
same,MIC90,[6],49.5 µg/mL
same,MFC50,[7],1.56 µg/mL
same,MFC90,[7],3.11 µg/mL
same,MFC,[7]; Pichia kudriavzevii,0.79 µg/mL
same,MIC,[8],12.7 µg/mL
same,MIC,[9],3.2 µg/mL
same,MIC,[10],50.7 µg/mL
same,MFC,[11],25.3 µg/mL
same,MIC,[12],0.79 µg/mL
same,MIC,[13],6.3 µg/mL
same,MIC,[14],0.79 µg/mL
same,MFC50,[15],49.5 µg/mL
same,MFC90,[15],49.5 µg/mL
same,MFC,[15]; Lodderomyces parapsilosis,24.9 µg/mL
same,MIC,[16],1.19 µg/mL
same,MIC50,[16],0.79 µg/mL
same,MIC90,[16],3.11 µg/mL
same,MIC,[17],0.79 µg/mL
same,MIC,[18],0.79 µg/mL
same,MIC50,[18],0.79 µg/mL
same,MIC90,[18],0.79 µg/mL
same,MFC50,[19],1.56 µg/mL
same,MFC90,[19],1.56 µg/mL
same,MFC,[19]; Nakaseomyces glabratus,0.39 µg/mL
same,MIC,[20],0.79 µg/mL
same,MFC,[21],25.3 µg/mL
same,MIC,[22],0.79 µg/mL
same,MIC,[23],12.7 µg/mL
same,MIC,[24],0.79 µg/mL
same,MIC,[25],1.58 µg/mL
same,MIC,[26],12.7 µg/mL
same,MIC,[27],0.79 µg/mL
same,MIC,[28],1.36 µg/mL
same,MIC50,[28],1.56 µg/mL
same,MIC90,[28],1.56 µg/mL
same,MFC50,[29],1.56 µg/mL
same,MFC90,[29],1.56 µg/mL
same,MFC,[29]; Candida tropicalis,0.39 µg/mL
same,MIC,[30],0.739 µg/mL
same,MIC50,[30],0.79 µg/mL
same,MIC90,[30],0.79 µg/mL
same,MIC,[31],50.7 µg/mL
same,MFC50,[32],0.79 µg/mL
same,MFC90,[32],0.79 µg/mL
same,MFC,[32]; Cryptococcus gattii species complex,0.79 µg/mL
same,MIC,[33],0.789 µg/mL
same,MIC50,[33],0.79 µg/mL
same,MIC90,[33],1.56 µg/mL
same,MIC,[34],12.7 µg/mL
same,MIC,[35],1.56 µg/mL
same,MIC50,[35],1.56 µg/mL
same,MIC90,[35],1.56 µg/mL
same,MIC,[36],25.3 µg/mL
